In assay [1] the target is T1, Inosine-5'-monophosphate dehydrogenase 2 (Homo sapiens, UniProt P12268). Put plainly: In vitro inhibition of Inosine-5'-monophosphate dehydrogenase 2. The method, boiled down: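 Human type II IMPDH purified from E. coli expressing the gene; 40 nM enzyme, 400 µM IMP, 2 mM DTT in 0.1 M Tris, 0.1 M KCl, 3 mM EDTA pH 8.0; final DMSO 2.5%. Started with NAD (final 400 µM); after 2 h at 25 °C, NADH read at 340 nm.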

The test system of the next assay is CCRF-CEM. Put plainly: Inhibitory concentration against human T-lymphoblast CEM cell line (ATCC) by CEM proliferation assay. It is filed as functional, cell-based. The method, boiled down: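 CEM human T-lymphoblasts in RPMI 1640 with 10% heat-inactivated FBS plus penicillin/streptomycin, seeded 3000 cells/well with 0.5% DMSO. Compounds tested in triplicate from 10 uM top final concentration, 3-fold serial dilutions. Cells held 72 h in 5% CO2 humidified atmosphere. Viability measured by Alamar Blue (10% v/v, final 5 h), fluorescence at 530/590 nm.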

Assay [2] deals with T1, Inosine-5'-monophosphate dehydrogenase 2. Put plainly: The compound was tested for it's in vitro inhibitor potency against inosine monophosphate dehydrogenase II (IMPDH II). In short, it runs like this:
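Human type II IMPDH purified from E. coli expressing the gene; 40 nM enzyme, 400 µM IMP, 2 mM DTT in 0.1 M Tris, 0.1 M KCl, 3 mM EDTA pH 8.0; final DMSO 2.5%. Started with NAD (final 400 µM); after 2 h at 25 °C, NADH read at 340 nm. IC50 for 50% inhibition of NADH accumulation from 4-parameter logistic fit.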

Bounds are passed on as bounds.

For orientation: IC50 means the point on the concentration scale where inhibition reaches its midpoint. Low readings indicate greater potency, high ones weaker potency.

For the compound `COc1cc(NC(=NC#N)Nc2cccc(CNC(=O)NCC3CCCO3)c2)ccc1-c1cnco1` (stereo not drawn), half-maximal inhibition in assay [1] (IC50) required 180 nM.

As for `COc1cc(NC(=NC#N)Nc2cccc(CNC(=O)O[C@H]3CCOC3)c2)ccc1-c1cnco1`, in assay [1], the midpoint of inhibition, the IC50, lay at 340 nM.

As to `COc1cc(N/C(=N/c2cccnc2)NC#N)ccc1-c1cnco1`, the IC50 in assay [1] is 320 nM.

On to `CCCCNC(=O)c1cccc(NC(=NC#N)Nc2ccc(-c3cnco3)c(OC)c2)c1`, for which the midpoint of inhibition in assay [1], the IC50, lay at 130 nM.

`COc1cc(N/C(=N/c2cccc(C/N=C(\NC#N)Oc3ccccc3)c2)NC#N)ccc1-c1cnco1`: the concentration for half-maximal inhibition (IC50) in assay [1] was 16 nM; in the assay with CCRF-CEM, 410 nM.

In turn, `COc1cc(NC(=NC#N)Nc2ccccc2C)ccc1-c1cnco1` registered an IC50 in assay [1] of 2200 nM.

As for `CCOC(=O)N=C(Nc1cccc(C)c1)Nc1ccc(-c2cnco2)c(OC)c1`, the half-maximal inhibitory concentration (IC50) in assay [1] was 740 nM. Against the preceding compound, the IC50 is about 3-fold lower.

For the compound `CN/C(=N\c1ccc(-c2cnco2)c(OC)c1)Nc1cccc(C)c1`, the half-maximal inhibitory concentration (IC50) in assay [1] is above 3000 nM.

With `COc1cc(N=C(N)NC(=O)c2ccccc2)ccc1-c1cnco1`, half-maximal inhibition in assay [1] (IC50) required 800 nM.

Consider `COc1cc(NC(=NC#N)Nc2ccccc2)ccc1-c1cnco1`, for which the half-maximal inhibitory concentration (IC50) in assay [1] came to 250 nM. Against the preceding compound, the IC50 is about 3.2-fold lower.

Take `COc1cc(NC(=O)Nc2cccc(C)c2)ccc1-c1cnco1`: in assay [1], the IC50 was determined as 19 nM. Against the preceding compound, the IC50 is about 13-fold lower.

Regarding `COc1cc(N=C(N)Nc2cccc(C)c2)ccc1-c1cnco1`, the 50% inhibitory concentration (IC50) in assay [2] was above 3000 nM.

For `COc1cc(N=C(NC(C)=O)Nc2cccc(C)c2)ccc1-c1cnco1`, the IC50 in assay [1] is above 1000 nM.

As for `COc1cc(N/C(=N/C#N)Nc2cccc(CNC(=O)OCC3CCOC3)c2)ccc1-c1cnco1` (stereo not drawn), in assay [2], the concentration for half-maximal inhibition (IC50) turned out to be 110 nM.

In the case of `COc1cc(NC(=NC#N)Nc2ccccn2)ccc1-c1cnco1`, in assay [1], the half-inhibitory concentration (IC50) came to 340 nM. This counts as sub-micromolar.

As to `COc1cc(NC(=N)NC#N)ccc1-c1cnco1`, the 50% inhibitory concentration (IC50) in assay [1] came out at 330 nM.

`COc1cc(NC(=NC#N)NCc2cccc(C)c2)ccc1-c1cnco1`: in assay [1], the half-maximal inhibitory concentration (IC50) amounted to 1100 nM.

On to `COc1cc(N/C(=N/C#N)Nc2ccc(C)cc2)ccc1-c1cnco1`, for which, in assay [1], half-maximal inhibition (IC50) was put at 1500 nM.

Turning to `COc1cc(NC(=NC#N)Nc2cccc(C)c2)ccc1-c1cnco1`, in assay [1], the IC50 was found to be 240 nM.

As to `CON/C(=N\c1ccc(-c2cnco2)c(OC)c1)Nc1cccc(C)c1`, the IC50 in assay [1] amounted to 660 nM.

Take `COc1cc(NC(=NC#N)Nc2cccc(OCCOc3ccccc3)c2)ccc1-c1cnco1`: in assay [1], half-maximal inhibition (IC50) required 380 nM.

`COc1cc(N/C(=N/c2cccc(CO)c2)NC#N)ccc1-c1cnco1`: the 50% inhibitory concentration (IC50) in assay [1] turned out to be 280 nM.

These data come from ChEMBL document CHEMBL1135865, “Novel guanidine-based inhibitors of inosine monophosphate dehydrogenase” (Bioorg Med Chem Lett, 2002).
